From ChEMBL document CHEMBL2157987, “Benzimidazole bearing oxadiazole and triazolo-thiadiazoles nucleus: design and synthesis as anticancer agents” (2012)

Key:
Type in all cases: functional
NCI/ADR-RES = assay: Cytotoxicity against human NCI/ADR-RES cells after 48 hrs by SRB assay
Procedure, shortened: (§1)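 Five-dose NCI-60 panel screen: cells grown in RPMI 1640 with 5% FBS and 2 mM L-glutamine, preincubated 24 h at 37 °C, 5% CO2. Five 10-fold dilutions, 0.01–100 µM, applied for 48 h. Fixed with cold TCA (10% final), stained with 0.4% SRB, absorbance read at 515 nm. GI50, TGI and LC50 were taken from log concentration versus % growth curves using time-zero plates.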

UO-31 = assay: Cytotoxicity against human UO31 cells after 48 hrs by SRB assay; settings: UO-31, 48 h
Procedure, shortened: (§2)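 Cells were grown in RPMI 1640 with 5% FBS and 2 mM L-glutamine, then held 24 h at 37 °C and 5% CO2 before dosing. TCA-fixed time-zero plates were kept. Compound was dissolved in DMSO and given at five 10-fold dilutions for 48 h. Cells were fixed with cold TCA (10% final), stained with 0.4% SRB and read at 515 nm. GI50, TGI and LC50 came from Ti/Tz/control growth formulas.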

SN12C = assay: Cytotoxicity against human SN12C cells after 48 hrs by SRB assay; procedure, shortened: as §2
MDA-MB-435 [1] = assay: Cytotoxicity against human MDA-MB-435 cells after 48 hrs by SRB assay; settings: MDA-MB-435, 48 h; procedure, shortened: as §1
TK-10 = assay: Cytotoxicity against human TK10 cells after 48 hrs by SRB assay; settings: TK-10, 48 h; procedure, shortened: as §2
MDA-MB-435 [2] = assay: Cytotoxicity against human MDA-MB-435 cells assessed as cell growth at 10 uM after 48 hrs by SRB assay; settings: MDA-MB-435, 48 h, read-out: Activity
Procedure, shortened: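 NCI single-dose screen at 10 µM. Cells were incubated 48 h and the end point was read by sulforhodamine B protein staining. Results are given as percent growth of treated cells relative to untreated controls. Growth of 32% or less was counted as active.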

BT-549 = assay: Cytotoxicity against human BT549 cells after 48 hrs by SRB assay; settings: BT-549, 48 h; procedure, shortened: as §1
SK-OV-3 = assay: Cytotoxicity against human SKOV3 cells after 48 hrs by SRB assay; settings: SK-OV-3, 48 h; procedure, shortened: as §1
T47D = assay: Cytotoxicity against human T47D cells after 48 hrs by SRB assay; procedure, shortened: as §2
EKVX = assay: Cytotoxicity against human EKVX cells after 48 hrs by SRB assay; procedure, shortened: as §1
IGROV-1 = assay: Cytotoxicity against human IGROV1 cells after 48 hrs by SRB assay; settings: IGROV-1, 48 h; procedure, shortened: as §1
ACHN = assay: Cytotoxicity against human ACHN cells after 48 hrs by SRB assay; procedure, shortened: as §1
[3] = read-out: pLC50 (the source's name) (converted)
[4] = read-out: LC50 (the source's name)

**Q.** Which CC50 (NCI/ADR-RES; [3]) does the source give for `Nc1cc(Br)c(-c2nnc(CCC(=O)c3nc4ccccc4[nH]3)o2)c(Br)c1` here?
**A.** > 100 µM

**Q.** And the TGI (NCI/ADR-RES; read-out: pTGI)?
**A.** > 100 µM

**Q.** And the GI50 (UO-31)?
**A.** 4.07 µM

**Q.** And the CC50 (UO-31; [4])?
**A.** > 100 µM

**Q.** What about the TGI (UO-31; read-out: TGI) of the same compound?
**A.** > 100 µM

**Q.** What about the CC50 (UO-31; [3]) of the same compound?
**A.** > 100 µM

**Q.** What about the TGI (UO-31; read-out: pTGI) of the same compound?
**A.** > 100 µM

**Q.** And the GI50 (SN12C)?
**A.** 29.5 µM

**Q.** And the CC50 (SN12C; [4])?
**A.** > 100 µM

**Q.** What about the TGI (SN12C; read-out: TGI) of the same compound?
**A.** > 100 µM

**Q.** And the CC50 (SN12C; [3])?
**A.** > 100 µM

**Q.** What about the TGI (SN12C; read-out: pTGI) of the same compound?
**A.** > 100 µM

**Q.** What about the GI50 (MDA-MB-435 [1]) of the same compound?
**A.** 1.55 µM

**Q.** What about the CC50 (MDA-MB-435 [1]; [4]) of the same compound?
**A.** 8.83 µM

**Q.** And the TGI (MDA-MB-435 [1]; read-out: TGI)?
**A.** 3.71 µM

**Q.** And the CC50 (MDA-MB-435 [1]; [3])?
**A.** 8.91 µM

**Q.** And the TGI (MDA-MB-435 [1]; read-out: pTGI (converted))?
**A.** 3.72 µM

**Q.** And the GI50 (TK-10)?
**A.** 36.3 µM

**Q.** And the LC50 (TK-10; read-out: LC50)?
**A.** > 100 µM

**Q.** What about the TGI (TK-10; read-out: TGI) of the same compound?
**A.** > 100 µM

**Q.** And the LC50 (TK-10; read-out: pLC50 (converted))?
**A.** > 100 µM

**Q.** And the TGI (TK-10; read-out: pTGI)?
**A.** > 100 µM

**Q.** And the growth at 10 µM (MDA-MB-435 [2])?
**A.** 5.71%

**Q.** And the GI50 (BT-549)?
**A.** 6.76 µM

**Q.** And the CC50 (BT-549; [4])?
**A.** > 100 µM

**Q.** What about the TGI (BT-549; read-out: TGI) of the same compound?
**A.** > 100 µM

**Q.** What about the CC50 (BT-549; [3]) of the same compound?
**A.** > 100 µM

**Q.** What about the TGI (BT-549; read-out: pTGI) of the same compound?
**A.** > 100 µM

**Q.** And the GI50 (SK-OV-3)?
**A.** 22.4 µM

**Q.** What about the LC50 (SK-OV-3; read-out: LC50) of the same compound?
**A.** > 100 µM

**Q.** And the TGI (SK-OV-3; read-out: TGI)?
**A.** 80.5 µM

**Q.** What about the LC50 (SK-OV-3; read-out: pLC50 (converted)) of the same compound?
**A.** > 100 µM

**Q.** What about the TGI (SK-OV-3; read-out: pTGI (converted)) of the same compound?
**A.** 81.3 µM

**Q.** What about the GI50 (T47D) of the same compound?
**A.** 23.4 µM

**Q.** And the LC50 (T47D; read-out: LC50)?
**A.** > 100 µM

**Q.** What about the TGI (T47D; read-out: TGI) of the same compound?
**A.** > 100 µM

**Q.** And the LC50 (T47D; read-out: pLC50 (converted))?
**A.** > 100 µM

**Q.** And the TGI (T47D; read-out: pTGI)?
**A.** > 100 µM

**Q.** What about the GI50 (EKVX) of the same compound?
**A.** 22.9 µM

**Q.** And the CC50 (EKVX; [4])?
**A.** > 100 µM

**Q.** What about the TGI (EKVX; read-out: TGI) of the same compound?
**A.** > 100 µM

**Q.** And the CC50 (EKVX; [3])?
**A.** > 100 µM

**Q.** And the TGI (EKVX; read-out: pTGI)?
**A.** > 100 µM

**Q.** And the GI50 (IGROV-1)?
**A.** 5.89 µM

**Q.** What about the LC50 (IGROV-1; read-out: LC50) of the same compound?
**A.** > 100 µM

**Q.** And the TGI (IGROV-1; read-out: TGI)?
**A.** 62.7 µM

**Q.** And the LC50 (IGROV-1; read-out: pLC50 (converted))?
**A.** > 100 µM

**Q.** And the TGI (IGROV-1; read-out: pTGI (converted))?
**A.** 63.1 µM

**Q.** What about the GI50 (ACHN) of the same compound?
**A.** 47.9 µM

**Q.** What about the LC50 (ACHN; read-out: LC50) of the same compound?
**A.** > 100 µM

**Q.** What about the TGI (ACHN; read-out: TGI) of the same compound?
**A.** > 100 µM

**Q.** What about the LC50 (ACHN; read-out: pLC50 (converted)) of the same compound?
**A.** > 100 µM

**Q.** And the TGI (ACHN; read-out: pTGI)?
**A.** > 100 µM
